Measurements collected from several papers.
Lines come from different studies, so protocols differ.

SMILES | test | system | setting | logP
CC1=NN(CNC(=O)c2ccccn2)C(=O)C1=NNn1c(-c2ccccc2)nc2ccccc2c1=O | – | – | – | 3.26
C=CCN1CC[C@]23c4c5ccc(O)c4O[C@H]2[C@@H](OCCOCCOCCOCCOCCOCCOCCOC)CC[C@@]3(O)[C@H]1C5 | – | – | – | 1.43
C=C[C@H]1C[N@]2CC[C@H]1C[C@@H]2C(O)c1ccnc2ccc(OC)cc12 (stereo partly shown) | – | water | – | 3.17
O=C(c1cc(Cc2n[nH]c(=O)c3ccccc23)ccc1F)N1CCN(C(=O)C2CC2)CC1 | – | – | – | 1.55
C=C(C)[C@@H]1CCC(C)=C[C@H]1c1c(O)cc(CCCCC)cc1O | – | – | – | 7.11
CC1=NN(CNc2ccc(Cl)cc2)C(=O)C1=NNn1c(-c2ccccc2)nc2ccccc2c1=O | – | – | – | 5.1
Nc1nc(-c2ccccc2)nc2[nH]nc(Nc3ccc(C(F)(F)F)cc3)c12 | – | – | – | 2.85
CC(C)N1CCN(Cc2cnc(-c3cc(-c4cccc5[nH]ccc45)cc4[nH]ncc34)o2)CC1 | – | – | – | 4.01
CC1=NN(CNc2ccc(O)cc2)C(=O)C1=NNn1c(-c2ccccc2)nc2ccccc2c1=O | – | – | – | 4.19
Clc1cc2c(c3ncccc13)OCN(CCc1ccccc1)C2 | – | – | – | 4.54
N#Cc1[nH]nnc1-c1csc(-c2ccc(Cl)cc2)n1 | potentiometric | – | – | 4.5
Cc1cc(Cl)cc(S(C)(=O)=O)c1NC(=O)c1cc(Br)nn1-c1ncccc1Cl | potentiometric | – | – | 4.34
Nc1nc2[nH]cc(CCc3ccc(C(=O)N[C@@H](CCC(=O)O)C(=O)O)cc3)c2c(=O)[nH]1 | – | water | 24 h | -0.842
CCc1nc(N)nc(N)c1-c1ccc(Cl)cc1 | – | – | – | 3.14
N#Cc1[nH]nnc1-c1cccc(OCc2cc(C(F)(F)F)ccc2C(F)(F)F)c1 | potentiometric | – | – | 5.5
CC1=NN(CNc2ccc(C(=O)O)cc2)C(=O)C1=NNn1c(-c2ccccc2)nc2ccccc2c1=O | – | – | – | 4.15
